# PAX8 reporter: inhibitors of PAX8 transcriptional activity in RMG-I cells. RMG-I TPO-luciferase reporter, SteadyGlo, 24 h. inhibition, % at 12.6 µM. AID 652154. 1.2% of 360,000 active;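 active = mean replicate inhibition at least 60% with every replicate also reaching 60%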;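 also: luciferase light reporting Pax8 driven TPO promoter activity; plate controls were median of neutral control wells for no effect and mitoxantrone controls for full effect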
# Rtt109 HAT inh: inhibitors of Candida albicans Rtt109/Vps75 histone acetyltransferase | 0.16% of 330,000 active | purified Rtt109/Vps75, ThioGlo CoA-SH fluorescence, 4 h | inhibition, % at 34.9 µM;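 active = inhibition of at least 50% in every replicate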
# Target sequence (Q5AAJ8 whole entry, looked up): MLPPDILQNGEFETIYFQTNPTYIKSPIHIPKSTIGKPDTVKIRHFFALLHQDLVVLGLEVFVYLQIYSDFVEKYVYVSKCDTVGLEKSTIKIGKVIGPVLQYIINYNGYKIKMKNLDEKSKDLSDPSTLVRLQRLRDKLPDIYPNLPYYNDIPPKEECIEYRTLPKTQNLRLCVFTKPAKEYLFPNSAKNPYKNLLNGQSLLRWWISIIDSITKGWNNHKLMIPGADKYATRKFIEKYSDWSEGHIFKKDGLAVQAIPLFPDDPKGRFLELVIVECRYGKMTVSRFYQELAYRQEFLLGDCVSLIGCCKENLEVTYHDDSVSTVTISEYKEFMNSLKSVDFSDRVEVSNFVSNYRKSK
# PfHsp90 set2: reduces growth (ATP signal) of yeast expressing P. falciparum Hsp90; S. cerevisiae expressing PfHsp90, BacTiter-Glo ATP, 48 h; yeast lacking PDR1 and PDR3 efflux regulators; inhibition, % at 9.4 µM; 0.32% of 310,000 active; AID 504621;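 active = every replicate shows inhibition above about 80%, whatever the replicate mean, limit read from the data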;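 also: 0% = DMSO neutral controls and 100% = 20 µM radicicol positive controls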
# N-glyco inh: blocks N-linked glycosylation in D54 reporter cells. D54 ERlucT glycosylation luciferase reporter, 24 h; percent of 100 nM tunicamycin response. reporter increase, % at 12.5 µM. 0.23% of 360,000 active;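 active = mean luciferase reporter signal, scaled so untreated is 0 and the glycosylation-blocking control 100, at or above a set limit in every replicate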;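 also: luciferase carries N-glycosylation sites so blocking glycosylation raises the light; 0% = median of neutral control wells and 100% = median of 100 nM tunicamycin wells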
# Arrestin-AP2 inh: blocks beta-arrestin peptide binding to AP2 adaptin; AID 504490; inhibition, % at 10 µM; FITC-arrestin peptide / GST-AP2 beads, flow cytometry; AP2 beta2 appendage carries R879A mutation; 0.31% of 340,000 active;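 active = inhibition above a set limit, near 3 SD of compounds lacking own fluorescence, cut at about 54% in these data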;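 also: plate controls were DMSO wells for no effect and 5 µM unlabelled arrestin peptide for full effect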
#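 Material – GST-tagged AP2 beta2-adaptin appendage (R879A) on 4 µm glutathione beads · Probe or stimulus – fluorescein-tagged arrestin peptide at 50 nM final · Timing – 12 min plus 1 h, RT · Detection – bead flow cytometry, FITC channel · Read-out basis – inhibition as reduced fluorescein signal on beads, percent · Medium – PBS plus Tween 20 (0.05%) and BSA (0.1%)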
# Env fusion inh: HIV envelope-mediated fusion inhibition; 1.1% of 360,000 active; inhibition, % at 12.3 µM; AID 651610; HeLa-JRFL Env/CEM21 cell fusion, luciferase;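 active = mean replicate inhibition score of at least 50 and every replicate individually at or above 50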;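 also: 0% = plate neutral controls and 100% = maraviroc near 300 nM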
# Active calls of the source: *; ? = inconclusive; nt = not tested or not shown; [ ] = remark or other dose. Most compounds without a hit are left out; they make up all but 2.3% or so of the library.
SMILES,PAX8 reporter,Rtt109 HAT inh,PfHsp90 set2,N-glyco inh,Arrestin-AP2 inh,Env fusion inh
C[C@@H]1CN([C@H](C)CO)S(=O)(=O)c2ccc(C#C[C@@H](C)O)cc2O[C@H]1CN(C)C(=O)c1ccccc1,nt,nt,nt,nt,nt,-8.3[16.7 µM]
Cc1ccc(S(=O)(=O)N(C)C[C@@H]2Oc3ccc(NC(=O)Cc4ccccc4)cc3C(=O)N([C@H](C)CO)C[C@H]2C)cc1,24.5,nt,nt,nt,nt,nt
CN(C)S(=O)(=O)c1ccc(N2CCCC2)c(C(=O)NCC2CCCCC2)c1,-2.6,-15.5,16.1,-7.4,36.0,24.4
COCC(=O)Nc1ccc2c(c1)C(=O)N(C)[C@H]1CC[C@H](CC(=O)NCc3ccccc3F)O[C@@H]1CO2,-21.6,nt,nt,nt,nt,nt
CCOC(=O)c1ccc(N2C(=O)CC(N3CCC(Nc4ccc(F)cc4)CC3)C2=O)cc1 (centres undefined),nt,13.8,128.3*,1.1,7.2,15.7
Cc1cccc(OCCC(=O)Nc2ccc(C)c(S(=O)(=O)N3CCOCC3)c2)c1,16.2,0.7,4.1,-3.1,5.5,nt
CC(=O)Nc1cccc(-c2cc(NC=O)c3ncc(-c4ccc(C(C)=O)cc4)n3c2)c1,70.9*,nt,nt,-5.5,nt,15.6
Cc1ccc(S(=O)(=O)N2CCCCC2)cc1NC(=O)Cn1cnnn1,0.6,-1.4,35.6,0.0,-8.1,24.1
COC(=O)CCC[C@H]1CC2(C[C@H](CCCO[Si](C)(C)C(C)(C)C)N1C(=O)OC(C)(C)C)OCCO2,17.9,-0.5,7.2,-5.8,15.6,74.4*
COc1ccc(CCC(=O)Nc2cccc(S(=O)(=O)N3CCCCCC3)c2)cc1OC,4.2,-4.9,4.4,-2.8,-0.5,nt
Cc1ncoc1C(=O)NC1CCCc2c1cnn2-c1ccc(C(C)(C)C)cc1 (centres undefined),20.6,0.8,-9.5,-4.6,8.9,56.4*
CCOc1ccc(-n2c(=S)sc3c(=O)[nH]c(SCC(=O)NC4CCCCC4)nc32)cc1,9.9,nt,nt,0.4,nt,-2.8
COc1ccc(S(=O)(=O)N[C@@H]2CC[C@@H](CC(=O)NCc3ccccc3F)O[C@@H]2CO)cc1,-11.9,nt,nt,nt,nt,-13.7[16.7 µM]
CN(C)c1ccc(-n2cccc2/C=C/[N+](=O)[O-])cc1,71.5*,-3.3,107.3*,64.1*,8.7,-29.5
COC(=O)[C@]1(C)N[C@H](CN(C)C(=O)Nc2ccc(C)cc2)[C@@H]2C(=O)N(Cc3ccccc3)C(=O)[C@@H]21,1.6,1.3,5.9,1.9,29.0,63.7*
Cc1noc(C)c1S(=O)(=O)N(C)C[C@@H]1Oc2ccc(NC(=O)Nc3ccccc3)cc2CC(=O)N([C@H](C)CO)C[C@@H]1C,-13.7,nt,nt,nt,nt,-17.6[16.7 µM]
COc1ccc2c(c1)[C@@H]1[C@H](CO2)[C@H](c2ccccc2)[C@]2(C)C(=O)Nc3ccc(C)cc3C(=O)N12,nt,6.8,15.9,34.0*,-0.8,nt
CCCOc1ccc2ccccc2c1/C=C1\SC(=O)NC1=O,6.8,-4.2,104.9*,-3.3,-4.3,14.3
O=C(C[C@H]1CC[C@H](NC(=O)c2ccccc2)[C@@H](CO)O1)NCc1ccc(Oc2ccccc2)cc1,17.8,nt,nt,nt,nt,22.6[16.7 µM]
COc1cc(-c2coc3c(C(=O)NCc4ccc(OC)c(OC)c4)cccc23)ccc1O,19.3,nt,nt,90.9*,nt,-4.9
CCOc1ccc(CCNC(=O)c2cc3sccc3n2CC)cc1OCC,-9.7,6.9,-23.0,1.5,3.9,64.8*
CC(=C/c1ccccc1)/C=N/n1c(C)n[nH]c1=S,-88.3,-2.2,-1.6,3.5,24.2,59.2*
CS(=O)(=O)Nc1ccc2c(c1)[C@H]1C[C@H](CC(=O)N3CCc4ccccc4C3)O[C@H](CO)[C@H]1O2,25.6,nt,nt,nt,nt,62.6*[16.7 µM]
CO[C@@H]1CN(C)C(=O)c2cc(NS(C)(=O)=O)ccc2OC[C@H](C)N(Cc2cocn2)C[C@H]1C,-25.9,nt,nt,nt,nt,nt
COc1ccc(OC)c(NC(=O)c2cccc(S(=O)(=O)N(Cc3ccccc3)c3ccccc3OC)c2)c1,8.6,-1.1,-10.9,-3.1,39.7,nt
SMILES,PAX8 reporter,Rtt109 HAT inh,PfHsp90 set2,N-glyco inh,Arrestin-AP2 inh,Env fusion inh
COc1ccc(OCC(=O)Nc2ccc(S(=O)(=O)Nc3cc(C)on3)cc2)cc1,-15.8,-2.2,4.0,-0.2,27.3,-5.7
CNC(C)C#Cc1c(-c2cc(OC)c(OC)c(OC)c2)noc1C (centres undefined),0.1,3.6,24.3,2.8,-3.8,22.8
COc1ccc(OC)c(-c2cc(C(=O)NCCCn3ccnc3)no2)c1,nt,8.6,nt,1.6,-1.7,-44.1
COc1ccc(-c2cc(C(=O)Nc3cccc(S(=O)(=O)NCc4ccco4)c3)c3ccccc3n2)cc1OC,69.6*,-29.1,3.7,-0.1,-3.1,-7.8
CCOc1ccc(N2C(=O)Nc3ccccc3C2(O)C(=O)N2CCN(c3ccccn3)CC2)cc1 (centres undefined),5.9,-3.0,-4.5,27.2*,-8.1,-44.3
C[C@H](CO)N1C[C@H](C)[C@H](CN(C)Cc2ccccc2)Oc2c(NC(=O)Nc3ccc4c(c3)OCO4)cccc2C1=O,-2.7,nt,nt,nt,nt,65.2*[16.7 µM]
CC(=O)O[C@H]1[C@H](O)[C@H](Oc2c(O)c(C)c3c4c2[C@@H](C)CC[C@@H]4[C@@H](C)C[C@H]3C=C(C)C)O[C@@H](C)[C@H]1O,nt,5.3,118.1*,-3.1,8.1,nt
CC(C)NC(=O)N(C)C[C@@H]1OCCCC[C@H](C)Oc2ccc(NC(=O)Nc3ccc(C(F)(F)F)cc3)cc2C(=O)N([C@@H](C)CO)C[C@H]1C,63.2*,nt,nt,nt,nt,?
CCOC(=O)c1ccc(N2C(=O)CC(N3CCC(O)(c4ccc(Cl)cc4)CC3)C2=O)cc1 (centres undefined),-7.4,11.3,101.3*,1.9,0.8,-70.0
COc1ccc([C@H]2CC(=O)C=C(c3cccc(C(C)C)c3)C2)cc1OC,35.3,8.2,-13.1,-6.9,-5.0,63.0*
CCOC(=O)[C@]12CCC=C1N(Cc1cccc3ccccc13)C(=O)[C@H](CC(=O)NCC13CC4CC(CC(C4)C1)C3)C2,5.4,nt,nt,nt,nt,-62.2
COC(=O)[C@H](CC(C)C)N(Cc1ccccc1)S(=O)(=O)N(Cc1ccccc1)[C@@H](CC(C)C)C(=O)OC,19.1,3.7,1.2,-6.3,29.1,11.5
COc1cc(-c2nnc(SCC(=O)N3CCOCC3)o2)cc(OC)c1OC,-74.3,5.6,0.2,4.6,14.6,9.0
Cc1cc(NS(=O)(=O)c2ccc(NC(=O)c3oc4ccccc4c3C)cc2)no1,nt,5.8,3.7,0.8,0.1,56.9*
Cc1ccc(S(=O)(=O)Nc2ccc3c(c2)C(=O)N([C@H](C)CO)C[C@@H](C)[C@H](CN(C)S(=O)(=O)c2ccc(Cl)cc2)OCCCC[C@H](C)O3)cc1,87.8*,nt,nt,nt,nt,nt
OC[C@H]1[C@@H](c2ccccc2)[C@@H](CNCC2CCC2)N1CC1CC1,1.2,nt,nt,nt,nt,nt
